Converted amounts (≈) assume the structure as drawn.

A word on the MIC99: it is the lowest concentration that inhibits either 99% of growth or 99% of the strains tested, depending on the study. Higher therefore signals lower susceptibility.

What all share (type): functional
The subject of assay [1] is Aspergillus niger. Description: Antifungal activity against Aspergillus niger MTCC 282.
Assay [2] concerns Candida albicans. As to the kind of experiment: Antifungal activity against Candida albicans MTCC 227.
Assay [3] has as its system Aspergillus clavatus. As to the kind of experiment: Antifungal activity against Aspergillus clavatus MTCC 1323.
Assay [4] relates to Mycobacterium tuberculosis. As to the kind of experiment: Antitubercular activity against Mycobacterium tuberculosis H37Rv by Lowenstein-Jensen slope method. In a few lines: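 Lowenstein–Jensen medium used both to grow the strain and to dilute test drugs. Inoculum adjusted to 1 mg/mL. Compounds were made as 2 mg/mL stocks and diluted with 1% DMSO. Primary screen at 500, 250 and 125; actives were retested at 100 down to 1.5625 (twofold series). MIC is the minimum concentration inhibiting 99% of growth. Vehicle and reference controls were included, and tests were run in duplicate.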

For assay [5], the system named is Staphylococcus aureus. As to the kind of experiment: Antibacterial activity against Staphylococcus aureus MTCC 96.
Assay [6] deals with Bacillus subtilis. As to the kind of experiment: Antibacterial activity against Bacillus subtilis MTCC 441.
The subject of assay [7] is Streptococcus pyogenes. Description: Antibacterial activity against Streptococcus pyogenes MTCC 442.
The test system of assay [8] is Escherichia coli. Description: Antibacterial activity against Escherichia coli MTCC 443.

Take NYSTATIN: the MIC99 in assay [1], in assay [2] and in assay [3] was 100 µg/mL throughout.

As to `O=C(/C=C/c1cn(-c2ccccc2)nc1-c1ccc(F)cc1)c1ccccc1`, the MIC99 was 50 µg/mL (≈ 136 µM) in assay [4]; 10 µg/mL (≈ 27.1 µM) in assay [5]; 50 µg/mL (≈ 136 µM) in assay [1]; 25 µg/mL (≈ 67.9 µM) in assay [6]; 25 µg/mL (≈ 67.9 µM) in assay [2]; 50 µg/mL (≈ 136 µM) in assay [3]. Further, the figures for the MIC99 in assay [7] and in assay [8] were 12.5 µg/mL (≈ 33.9 µM) and 20 µg/mL (≈ 54.3 µM), respectively.

Take `Fc1ccc(-c2nn(-c3ccccc3)cc2C2=NNC(c3ccc(Br)cc3)C2)cc1` (configuration not stated): the MIC99 in assay [4] is 50 µg/mL (≈ 108 µM); in assay [5] it was 6.25 µg/mL (≈ 13.5 µM); in assay [1], 10 µg/mL (≈ 21.7 µM); in assay [6], 10 µg/mL (≈ 21.7 µM); in assay [2], 10 µg/mL (≈ 21.7 µM); in assay [3] it was 10 µg/mL (≈ 21.7 µM). Moreover, the values for the MIC99 in assay [7] and in assay [8] were 10 µg/mL (≈ 21.7 µM) and 6.25 µg/mL (≈ 13.5 µM), respectively.

For `Fc1ccc(-c2nn(-c3ccccc3)cc2C2=NNC(c3ccc(Cl)cc3)C2)cc1` (configuration not stated), the MIC99 in assay [4] turned out to be 6.25 µg/mL (≈ 15 µM); in assay [5] it was 20 µg/mL (≈ 48 µM); in assay [1], 50 µg/mL (≈ 120 µM); in assay [6], 25 µg/mL (≈ 60 µM); in assay [2], 100 µg/mL (≈ 240 µM); in assay [3] it was 50 µg/mL (≈ 120 µM). For the same molecule, the MIC99 in assay [7] is 20 µg/mL (≈ 48 µM); in assay [8], 25 µg/mL (≈ 60 µM).

For `Fc1ccc(-c2nn(-c3ccccc3)cc2C2=NNC(c3ccccc3)C2)cc1` (configuration not stated), the MIC99 in assay [4] is 25 µg/mL (≈ 65.4 µM); in assay [5], 50 µg/mL (≈ 131 µM); in assay [1], 50 µg/mL (≈ 131 µM); in assay [6], 20 µg/mL (≈ 52.3 µM); in assay [2], 50 µg/mL (≈ 131 µM); in assay [3], 50 µg/mL (≈ 131 µM). Moreover, the MIC99 in assay [7] turned out to be 50 µg/mL (≈ 131 µM); in assay [8], 10 µg/mL (≈ 26.1 µM).

For the molecule `Cc1ccc(C(=O)/C=C/c2cn(-c3ccccc3)nc2-c2ccc(F)cc2)cc1`, the MIC99 in assay [4] is 6.25 µg/mL (≈ 16.3 µM); in assay [5] it was 20 µg/mL (≈ 52.3 µM); in assay [1], 100 µg/mL (≈ 261 µM); in assay [6], 20 µg/mL (≈ 52.3 µM); in assay [2], 50 µg/mL (≈ 131 µM); in assay [3] it was 100 µg/mL (≈ 261 µM). Further, the MIC99 in assay [7] stood at 25 µg/mL (≈ 65.4 µM); in assay [8] it was 12.5 µg/mL (≈ 32.7 µM).

Consider `O=C(/C=C/c1cn(-c2ccccc2)nc1-c1ccc(F)cc1)c1ccc(F)cc1`, for which the MIC99 came out at 25 µg/mL (≈ 64.7 µM) in assay [4]; 6.25 µg/mL (≈ 16.2 µM) in assay [5]; 20 µg/mL (≈ 51.8 µM) in assay [1]; 20 µg/mL (≈ 51.8 µM) in assay [6]; 100 µg/mL (≈ 259 µM) in assay [2]; 20 µg/mL (≈ 51.8 µM) in assay [3]. Further, the MIC99 in assay [7] stood at 10 µg/mL (≈ 25.9 µM); in assay [8] it was 25 µg/mL (≈ 64.7 µM).

As to `O=C(/C=C/c1cn(-c2ccccc2)nc1-c1ccc(F)cc1)c1ccc(Br)cc1`, the MIC99 in assay [4] is 50 µg/mL (≈ 112 µM); in assay [5], 25 µg/mL (≈ 55.9 µM); in assay [1], above 100 µg/mL; in assay [6], 20 µg/mL (≈ 44.7 µM); in assay [2] it was 10 µg/mL (≈ 22.4 µM); in assay [3], above 100 µg/mL. Moreover, the MIC99 in assay [7] and in assay [8] was 20 µg/mL (≈ 44.7 µM) in each case.

`Fc1ccc(-c2nn(-c3ccccc3)cc2C2=NNC(c3ccc(F)cc3)C2)cc1` (configuration not stated): the MIC99 in assay [4] amounted to 25 µg/mL (≈ 62.4 µM); in assay [5], 25 µg/mL (≈ 62.4 µM); in assay [1], 50 µg/mL (≈ 125 µM); in assay [6], 25 µg/mL (≈ 62.4 µM); in assay [2] it was 20 µg/mL (≈ 49.9 µM); in assay [3] it was 50 µg/mL (≈ 125 µM). The MIC99 in assay [7] was found to be 25 µg/mL (≈ 62.4 µM); in assay [8], 20 µg/mL (≈ 49.9 µM).

On to `NNC(=O)c1ccncc1` [ISONIAZID], for which the MIC99 in assay [4] amounted to 0.2 µg/mL (≈ 1.46 µM).

`O=C(O)c1cn(C2CC2)c2cc(N3CCNCC3)c(F)cc2c1=O` [CIPROFLOXACIN]: the MIC99 in assay [5] came out at 50 µg/mL (≈ 151 µM); in assay [6] it was 25 µg/mL (≈ 75.4 µM); in assay [7] it was 50 µg/mL (≈ 151 µM); in assay [8] it was 25 µg/mL (≈ 75.4 µM).

Take `O=C(/C=C/c1cn(-c2ccccc2)nc1-c1ccc(F)cc1)c1ccc(Cl)cc1`: the MIC99 in assay [4] is 10 µg/mL (≈ 24.8 µM); in assay [5] it was 25 µg/mL (≈ 62.1 µM); in assay [1], above 100 µg/mL; in assay [6] it was 12.5 µg/mL (≈ 31 µM); in assay [2], 100 µg/mL (≈ 248 µM); in assay [3], above 100 µg/mL. Besides, the values for the MIC99 in assay [7] and in assay [8] were 20 µg/mL (≈ 49.6 µM) and 6.25 µg/mL (≈ 15.5 µM), respectively.

On to `COC1=CC(=O)C[C@@H](C)[C@]12Oc1c(Cl)c(OC)cc(OC)c1C2=O` [GRISEOFULVIN], for which the MIC99 in assay [1] amounted to 100 µg/mL (≈ 283 µM); in assay [2], 500 µg/mL (≈ 1420 µM); in assay [3], 100 µg/mL (≈ 283 µM).

Regarding GENTAMICIN, the MIC99 was found to be 0.25 µg/mL in assay [5], 1 µg/mL in assay [6], 0.5 µg/mL in assay [7] and 0.05 µg/mL in assay [8].

Take `Cc1ccc(C2CC(c3cn(-c4ccccc4)nc3-c3ccc(F)cc3)=NN2)cc1` (configuration not stated): the MIC99 in assay [4] was 10 µg/mL (≈ 25.2 µM); in assay [5] it was 12.5 µg/mL (≈ 31.5 µM); in assay [1], 100 µg/mL (≈ 252 µM); in assay [6] it was 50 µg/mL (≈ 126 µM); in assay [2], 25 µg/mL (≈ 63.1 µM); in assay [3] it was 100 µg/mL (≈ 252 µM). The MIC99 was 10 µg/mL (≈ 25.2 µM) in assay [7] and 50 µg/mL (≈ 126 µM) in assay [8].

For `CC1(C)S[C@@H]2[C@H](NC(=O)[C@H](N)c3ccccc3)C(=O)N2[C@H]1C(=O)O` [AMPICILLIN], the MIC99 in assay [5] stood at 250 µg/mL (≈ 715 µM); in assay [6], 100 µg/mL (≈ 286 µM); in assay [7], 100 µg/mL (≈ 286 µM); in assay [8], 100 µg/mL (≈ 286 µM).

`CCn1cc(C(=O)O)c(=O)c2cc(F)c(N3CCNCC3)cc21` [NORFLOXACIN]: the MIC99 in assay [5], in assay [6], in assay [7] and in assay [8] was 10 µg/mL (≈ 31.3 µM) each time.

As to `O=C(N[C@H](CO)[C@H](O)c1ccc([N+](=O)[O-])cc1)C(Cl)Cl` [CHLORAMPHENICOL], the MIC99 in assay [5], in assay [6], in assay [7] and in assay [8] was 50 µg/mL (≈ 155 µM) throughout.

For the origin of these results see ChEMBL document CHEMBL2062456, “Green synthesis and anti-infective activities of fluorinated pyrazoline derivatives” (2012).
